The list is not random: actives were taken first. Their share in the collection is about 2.2%.
14-3-3 Bad inh: disrupts binding of bovine 14-3-3 zeta to phospho-Bad peptide; P63103; AID 781; TR-FRET 14-3-3zeta/Dy647-pBad peptide displacement, 1 h; inhibition, % at 21.7 µM; 0.71% of 220,000 active;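 active = inhibition above about 70%, limit read from the data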;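 also: 0% = full 14-3-3 plus peptide FRET controls and 100% = background without 14-3-3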
PERK inh: human PERK inhibition, primary cell-based screen. Q9NZJ5. CHO PERK-DD fusion, SEAP luminescence translation reporter. inhibition, % at 5.6 µM. 0.17% of 220,000 active;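 active = inhibition above the mean inhibition of all tested compounds plus 3 SD, set separately per screening campaign, cut at about 2.9% in these data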;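 also: PERK kinase domain activated by AP20187 dimerizer at 100 nM; 0% = DMSO with dimerizer and 100% = rapamycin at 8.4 µM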
Calb biofilm kill: mixture kills Candida albicans biofilm cells | C. albicans biofilm persisters + clotrimazole, fluorescence viability; primary screen in compound mixtures of four per well | inhibition, % at 7.6 µM | 0.02% of 120,000 active;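 active = inhibition above 30.3% in the primary screen of four-compound pools, then above 30% when the compound was retested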;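 also: compounds exposed to preformed 24 h biofilms for 48 h; 0% = untreated biofilm control and 100% = clotrimazole plus chlorhexidine kill blank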
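Incubation: 24 h biofilm formation, then 48 h compound exposure, 37 °C | Material: C. albicans biofilms | Buffer or medium: RPMI/MOPS medium, pH 7.0 | Measured by: 2-h Alamar Blue fluorescence, 535/590 nm excitation/emission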
eIF4E 4G PPI: inhibitors of eIF4E and eIF4G interaction in translation initiation | 0.37% of 220,000 active | AID 782 | inhibition, % at 21.7 µM | TR-FRET eIF4E-eIF4GI(517-606) binding, 2 h;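 active = inhibition above about 30%, limit read from the data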;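 also: 0% = full FRET control wells and 100% = background wells lacking eIF4GI fragment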
p97 ATPase inh: inhibitors of human p97 ATPase. P55072. recombinant p97 ATPase, Kinase-Glo ATP luminescence, 3 h. inhibition, % at 8 µM. 0.42% of 220,000 active. AID 1481; in the data active = inhibition above about 15%;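 also: 0% = DMSO vehicle and 100% = wells lacking enzyme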
Target sequence (P55072 whole entry, looked up): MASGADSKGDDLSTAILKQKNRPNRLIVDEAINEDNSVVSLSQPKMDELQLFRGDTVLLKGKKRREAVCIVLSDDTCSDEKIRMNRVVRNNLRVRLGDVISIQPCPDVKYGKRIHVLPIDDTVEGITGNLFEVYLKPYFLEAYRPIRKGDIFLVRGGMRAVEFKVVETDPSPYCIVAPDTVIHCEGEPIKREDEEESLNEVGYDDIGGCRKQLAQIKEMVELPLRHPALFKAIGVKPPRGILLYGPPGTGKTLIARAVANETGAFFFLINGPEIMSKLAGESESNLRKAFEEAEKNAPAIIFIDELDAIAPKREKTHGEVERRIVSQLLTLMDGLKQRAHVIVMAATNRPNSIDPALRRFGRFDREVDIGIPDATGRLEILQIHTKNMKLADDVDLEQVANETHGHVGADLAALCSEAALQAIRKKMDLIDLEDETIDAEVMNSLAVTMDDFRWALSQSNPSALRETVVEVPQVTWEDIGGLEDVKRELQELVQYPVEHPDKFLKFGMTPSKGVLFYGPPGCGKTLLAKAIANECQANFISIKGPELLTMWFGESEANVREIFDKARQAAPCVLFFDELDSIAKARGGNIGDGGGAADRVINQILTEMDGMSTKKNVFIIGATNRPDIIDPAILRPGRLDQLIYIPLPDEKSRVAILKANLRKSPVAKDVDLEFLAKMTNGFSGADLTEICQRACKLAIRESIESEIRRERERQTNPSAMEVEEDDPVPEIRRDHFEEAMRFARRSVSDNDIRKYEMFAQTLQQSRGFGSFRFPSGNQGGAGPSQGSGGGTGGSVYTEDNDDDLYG
Hck Nef HTS: inhibitors of human Hck kinase activated by Nef | P08631 | Recombinant Hck-YEEI plus Nef, Z-Lyte FRET kinase assay | 0.68% of 220,000 active | inhibition, % at 20 µM | AID 463187;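 active = Hck-Nef kinase inhibition above about 50%, limit read from the data; inactive = inhibition below that limit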;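 also: 0% = DMSO with Hck plus Nef and 100% = Hck alone without Nef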
Hck-Nef confirm: Hck-Nef kinase inhibition, confirmation; shares compounds with Hck Nef HTS; Recombinant Hck-YEEI:Nef, Z-Lyte FRET kinase assay; calls only at 10 µM; 28% of 1,300 active;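 active = average inhibition of at least 50%, with Z-scores no higher than 3 in both the phospho-tyrosine peptide and fluorescence counterscreens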
An asterisk follows results filed as active; i = inactive; · = no result given; + = active, no number; [ ] = remark or other dose.

SMILES	14-3-3 Bad inh	PERK inh	Calb biofilm kill	eIF4E 4G PPI	p97 ATPase inh	Hck Nef HTS	Hck-Nef confirm
O=C(O)CCCN1C(=O)/C(=C/C=C/c2ccco2)SC1=S	75.7*	0.2	-1.3	32.4*	6.9	83.5*	i
NCCCC[C@@H]1NC(=O)[C@H](CCC(=O)O)NC(=O)c2cc([N+](=O)[O-])cc(I)c2SC[C@@H](C(=O)NCC(N)=O)NC1=O	48.4	0.0	8.7	5.0	6.7	-6.6	·
CCc1c(C)c(C#N)c2[nH]c3ccccc3n2c1=S	-14.8	1.1	14.0	33.3*	14.1	-152.4	·
C#CCNc1c2c(nc3ncnn13)CC(C)CC2 (stereo not drawn)	1.8	0.4	23.1	-2.5	1.2	25.2	·
CCS(=O)(=O)N1CCC(N2CCC(C)CC2)CC1	19.8	1.0	19.9	-1.9	-4.0	3.0	·
Fc1cccc(Cl)c1CSc1nnc(CN2CCOCC2)n1-c1ccccc1	-0.3	-0.6	·	4.9	3.4	95.9*	i
COc1ccc(Nc2n[nH]c(N)c2C(N)=O)cc1	-4.2	1.7	27.8	-5.6	-2.7	65.3*	i
CCc1nc(SCC(=O)Nc2nnc(CC(C)C)s2)n[nH]1	4.8	-1.8	26.6	-2.5	-3.0	-29.5	·
O=C(CNC(=O)c1cccs1)N/N=C/c1ccc(O)cc1O	-2.4	0.0	19.7	1.7	1.4	10.5	·
CCOC(=O)CSC(=S)NC(=O)c1ccc(OC)cc1	9.0	0.1	20.1	15.2	-2.6	56.9*	i
CCC(C)NS(=O)(=O)c1ccc(OCC(=O)NCc2cccnc2)cc1 (stereo not drawn)	8.0	1.8	·	-1.4	3.4	0.4	·
CCCC(=O)NCCCCNC(=O)CCC	-0.8	1.4	·	4.2	5.1	5.6	·
Cc1ccc(OCC(=O)Nc2ccc(-c3nc4ncccc4o3)cc2)c(C)c1	69.2	0.4	·	-65.6	-1.2	105.6*	i
OC1CCN(Cc2cccc(Oc3ccccc3)c2)CC1	-11.6	1.7	·	-2.5	4.4	-5.3	·
COc1ccccc1CNC(=O)c1c(N)n(CCCN2CCOCC2)c2nc3ccccc3nc12	-20.6	-0.9	·	8.2	-3.7	52.3*	i
Cc1ccc(-c2nc(N/N=C/c3cccnc3)c3ccccc3n2)cc1	-1.1	-0.9	·	-3.7	-52.9	1.6	·
CNC(=O)COc1ccc(S(=O)(=O)Nc2ccc(C)cc2)cc1	-2.0	0.8	43.3	-0.6	5.2	16.6	·
COCCN(CCOC)Cc1cc(=O)oc2cc3c(cc12)CCC3	9.0	-0.1	·	3.5	-7.6	0.4	·
Cc1cc(=O)[nH]c(/N=C(\N)Nc2ccc(Oc3ccccc3)cc2)n1	-1.8	0.3	17.8	-10.8	0.1	51.6*	i
Cc1ccc([N+](=O)[O-])cc1N=Nc1c(-c2ccc([N+](=O)[O-])cc2)[nH]n(C(N)=S)c1=O	43.0	0.9	7.5	17.9	2.0	81.7*	+
Cc1nc2cc(N3CCCCC3)c(NC(=O)c3ccncc3)cc2c(=O)n1Cc1ccc(Cl)cc1	45.4	-0.6	·	-40.9	3.1	67.4*	i
Cc1cccn2c(=O)c3cc(C#N)c(=N)n(CC4CCCO4)c3nc12 (stereo not drawn)	·	0.8	·	·	2.3	26.4	·
CCOC(=O)c1c(NC(=O)N/N=C/c2ccc(O)c(OC)c2)sc(C(C)=O)c1C	58.5	0.8	4.5	-18.5	3.8	60.8*	i
CCOc1cc(N2CCOCC2)c(OCC)cc1NC(=O)c1ccc2ccccc2n1	-2.6	-0.6	8.4	10.9	-3.9	64.2*	i
CCOc1c(OC)ccc2c3c(c(=O)oc12)CCCC3	5.6	-0.4	·	-0.9	3.5	0.9	·
SMILES	14-3-3 Bad inh	PERK inh	Calb biofilm kill	eIF4E 4G PPI	p97 ATPase inh	Hck Nef HTS	Hck-Nef confirm
CCOc1ccc(CN(C)CC(=O)NCc2ccccc2Cl)cc1	-9.6	0.1	10.4	0.1	-2.7	15.4	·
Nc1c(C(=O)NCc2ccc3c(c2)OCO3)c2nc3ccccc3nc2n1CCCN1CCOCC1	·	-1.1	·	·	-7.7	41.5	·
Brc1ccc(Nc2ncnc3[nH]ncc23)cc1	-1.5	0.3	12.1	1.5	5.5	51.1*	i
NC(=S)n1[nH]c(-c2ccc([N+](=O)[O-])cc2)c(N=Nc2ccc(Cl)cc2)c1=O	93.2*	-0.1	2.4	8.7	-0.9	71.2*	+
O=C(C1=NN[C@@H]2C(=O)N(c3cccc(C(F)(F)F)c3)C(=O)[C@H]12)c1cnccn1	-2.3	0.8	32.3	-4.2	5.3	52.0*	i
Cc1cc(O)c(-c2cc(C(=O)Nc3sc4c(c3C(=O)NCc3ccco3)CCC4)[nH]n2)cc1C	7.8	0.2	18.5	3.9	7.5	58.7*	i
Cc1cccc(NC(=O)c2cc3cc([N+](=O)[O-])ccc3s2)n1	89.3*	1.1	15.7	2.3	-0.4	51.1*	i
Cc1ccc(Cc2c(C)c(C#N)c3[nH]c4ccccc4n3c2=O)cc1	-4.2	2.1	9.2	0.6	3.9	25.3	·
NC(=O)N/N=C/c1coc2ccc3ccccc3c2c1=O	-3.5	0.7	21.4	4.6	6.3	32.1	·
COc1ccc2c3c(c(=O)oc2c1OCC(=O)O)CCCC3	-11.0	0.3	6.0	0.1	4.4	2.7	·
Cc1noc(C)c1S(=O)(=O)N(Cc1ccccc1)C(C)C	-16.8	0.4	22.3	-3.4	-1.3	11.9	·
Cc1ccc(S(=O)(=O)NC(C(=O)Oc2ccc3c(C)c(Cl)c(=O)oc3c2)c2ccccc2)cc1 (stereo not drawn)	-3.0	0.5	22.5	-1.8	3.3	88.5*	·
Nc1nn2cc(-c3ccc(Br)cc3)nc2c2ccccc12	46.4	-0.9	22.5	-2.1	-4.9	64.4*	i
O=C(CCc1ccccc1)NCC(=O)N/N=C/c1ccc(O)cc1O	-10.4	3.4*	8.5	-8.0	3.9	19.5	·
Cc1ccc(NC(=O)CCC(=O)N/N=C/c2coc3ccccc3c2=O)cc1	5.1	0.6	15.6	0.2	8.3	64.0*	+
NS(=O)(=O)c1ccc(NC(=O)COC(=O)CNC(=O)C23CC4CC(CC(C4)C2)C3)cc1	-6.3	1.1	5.0	3.2	4.3	3.5	·
Cc1ccn(-c2cc(O)c(-n3ccc(C)n3)cc2O)n1	-2.1	-0.2	17.0	0.3	0.7	8.5	·
O=C(Nc1cc(S(=O)(=O)N2CCOCC2)ccc1N1CCCC1)c1ccc2c(c1)S(=O)(=O)c1ccccc1C2=O	14.6	0.0	10.5	3.5	3.8	65.0*	i
Cc1sc(-n2c(C)cc(/C=C3\SC(=S)NC3=O)c2C)c(C#N)c1C	1.7	0.5	·	0.5	2.2	71.4*	i
CCOc1ccc(-c2ccc(C=O)o2)c([N+](=O)[O-])c1	-0.3	0.7	12.8	4.7	5.8	100.3*	i
NC(=S)N/N=C/c1coc2c(ccc3ccccc32)c1=O	89.0*[fluorescence artefact?]	0.7	-1.1	10.0	4.9	61.4*	+
CCCCN(C)CCOc1ccccc1OCC	38.4	0.1	12.0	2.0	2.4	59.6*	i
O=C1CC(Cc2ccccc2)C(=O)N1CCCn1ccnc1 (stereo not drawn)	75.5*	1.0	·	5.0	6.7	-1.0	·

Compound activity: PubChem BioAssay, several laboratories
